From ChEMBL document CHEMBL2062469, “1-(2-Mercaptobenzenesulfonyl)-3-hydroxyguanidines--novel potent antiproliferatives, synthesis and in vitro biological activity” (2012)

What was measured:
Format in all cases: functional
[1] = tested on: SN12C; experiment: Cytostatic activity against human SN12C cells
Method in brief: (§1)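 NCI-60 human tumor cell line screen run by the US National Cancer Institute under the NIH Developmental Therapeutics Program protocol. A single-dose prescreen at 10 µM came first. Selected compounds then went into the 5-dose assay. Cytostatic activity is reported as GI50 (µM).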

[2] = tested on: HOP-92; experiment: Cytostatic activity against human HOP92 cells; method in brief: as §1
[3] = tested on: OVCAR-4; experiment: Cytostatic activity against human OVCAR4 cells; method in brief: as §1
[4] = tested on: UACC-62; experiment: Cytostatic activity against human UACC62 cells
Method in brief: (§2)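 Human tumour cell lines from the NCI-60 panel, tested at the US National Cancer Institute under the NIH Developmental Therapeutics Program protocol. A single-dose prescreen at 10 µM came first. Selected compounds then went to a 5-dose assay, which gave GI50 and TGI values in µM.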

[5] = tested on: NCI-H460; experiment: Cytostatic activity against human NCI-H460 cells; method in brief: as §1
[6] = tested on: NCI-H322M; experiment: Cytostatic activity against human NCI-H322M cells; method in brief: as §1
[7] = tested on: SF-268; experiment: Cytostatic activity against human SF268 cells; method in brief: as §1
[8] = tested on: OVCAR-5; experiment: Cytostatic activity against human OVCAR5 cells; method in brief: as §1
[9] = tested on: HT-29; experiment: Cytostatic activity against human HT-29 cells; method in brief: as §1
[10] = tested on: SK-MEL-5; experiment: Cytostatic activity against human SK-MEL-5 cells; method in brief: as §1
[11] = tested on: NCI-H23; experiment: Cytostatic activity against human NCI-H23 cells; method in brief: as §1
[12] = tested on: DU-145; experiment: Cytostatic activity against human DU145 cells; method in brief: as §1
[13] = tested on: LOX IMVI; experiment: Cytostatic activity against human LOXIMVI cells; method in brief: as §1
[14] = tested on: OVCAR-3; experiment: Cytostatic activity against human OVCAR3 cells; method in brief: as §1
[15] = tested on: HL-60(TB); experiment: Cytostatic activity against human HL-60(TB) cells
Method in brief: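 NCI-60 panel screen run per the NIH Developmental Therapeutics Program protocol. Agents first went through a one-dose test at 10 µM. Selected compounds were then run in a 5-dose assay, from which GI50 and TGI values were derived.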

[16] = tested on: TK-10; experiment: Cytostatic activity against human TK10 cells; method in brief: as §2
[17] = tested on: HOP-62; experiment: Cytostatic activity against human HOP62 cells; method in brief: as §1
[18] = tested on: MDA-MB-435; experiment: Cytostatic activity against human MDA-MB-435 cells; method in brief: as §1
[19] = tested on: HCT-15; experiment: Cytostatic activity against human HCT15 cells; method in brief: as §1
[20] = tested on: NCI-H226; experiment: Cytostatic activity against human NCI-H226 cells; method in brief: as §1
[21] = tested on: NCI-H522; experiment: Cytostatic activity against human NCI-H522 cells; method in brief: as §1
[22] = tested on: CCRF-CEM; experiment: Cytostatic activity against human CCRF-CEM cells; method in brief: as §1
[23] = tested on: MOLT-4; experiment: Cytostatic activity against human MOLT4 cells; method in brief: as §1
[24] = tested on: A549; experiment: Cytostatic activity against human A549/ATCC cells; method in brief: as §1
[25] = tested on: CAKI-1; experiment: Cytostatic activity against human Caki1 cells; method in brief: as §1
[26] = tested on: U-251; experiment: Cytostatic activity against human U251 cells; method in brief: as §2
[27] = tested on: Malme-3M; experiment: Cytostatic activity against human MALME-3M cells; method in brief: as §1
[28] = tested on: SF-539; experiment: Cytostatic activity against human SF539 cells; method in brief: as §1
[29] = tested on: NCI/ADR-RES; experiment: Cytostatic activity against human NCI-ADR-RES cells; method in brief: as §1
[30] = tested on: ACHN; experiment: Cytostatic activity against human ACHN cells; method in brief: as §1
[31] = tested on: SK-MEL-2; experiment: Cytostatic activity against human SK-MEL-2 cells; method in brief: as §1
[32] = tested on: SR; experiment: Cytostatic activity against human SR cells; method in brief: as §2
[33] = tested on: MCF7; experiment: Cytostatic activity against human MCF7 cells; method in brief: as §1
[34] = tested on: M14; experiment: Cytostatic activity against human M14 cells; method in brief: as §1
[35] = tested on: SNB-19; experiment: Cytostatic activity against human SNB19 cells; method in brief: as §1
[36] = tested on: SNB-75; experiment: Cytostatic activity against human SNB75 cells; method in brief: as §2
[37] = tested on: PC-3; experiment: Cytostatic activity against human PC3 cells; method in brief: as §1
[38] = tested on: Hs-578T; experiment: Cytostatic activity against human Hs 578T cells; method in brief: as §1
[39] = tested on: IGROV-1; experiment: Cytostatic activity against human IGROV1 cells; method in brief: as §1
[40] = tested on: SK-MEL-28; experiment: Cytostatic activity against human SK-MEL-28 cells; method in brief: as §1
[41] = tested on: HCC 2998; experiment: Cytostatic activity against human HCC2998 cells; method in brief: as §1
[42] = tested on: T47D; experiment: Cytostatic activity against human T47D cells; method in brief: as §2
[43] = tested on: MDA-MB-231; experiment: Cytostatic activity against human MDA-MB-231/ATCC cells; method in brief: as §1
[44] = tested on: K562; experiment: Cytostatic activity against human K562 cells; method in brief: as §1
[45] = tested on: UACC-257; experiment: Cytostatic activity against human UACC257 cells; method in brief: as §2
[46] = Cytostatic activity against human […] cells; method in brief: as §1
[47] = tested on: MDA-MB-468; experiment: Cytostatic activity against human MDA-MB-468 cells; method in brief: as §1
[48] = tested on: HCT-116; experiment: Cytostatic activity against human HCT116 cells; method in brief: as §1
[49] = tested on: OVCAR-8; experiment: Cytostatic activity against human OVCAR8 cells; method in brief: as §1
[50] = tested on: UO-31; experiment: Cytostatic activity against human UO31 cells; method in brief: as §2
[51] = tested on: RXF 393; experiment: Cytostatic activity against human RXF393 cells; method in brief: as §1
[52] = tested on: SW-620; experiment: Cytostatic activity against human SW620 cells; method in brief: as §2
[53] = tested on: COLO 205; experiment: Cytostatic activity against human COLO205 cells; method in brief: as §1
[54] = tested on: EKVX; experiment: Cytostatic activity against human EKVX cells; method in brief: as §1
[55] = tested on: KM12; experiment: Cytostatic activity against human KM12 cells; method in brief: as §1
[56] = tested on: SF-295; experiment: Cytostatic activity against human SF295 cells; method in brief: as §1
[57] = tested on: A498; experiment: Cytostatic activity against human A498 cells; method in brief: as §1

N=C(NO)NS(=O)(=O)c1cc(-c2nnc(-c3ccc(Cl)cc3)s2)c(Cl)cc1SCc1ccccc1
GI50 [1]: 1.67 µM | TGI [1]: 3.2 µM | GI50 [2]: 2.76 µM | TGI [2]: 7.42 µM | GI50 [3]: 1.65 µM | TGI [3]: 4.01 µM | GI50 [4]: 2.02 µM | TGI [4]: 3.76 µM | GI50 [5]: 1.73 µM | TGI [5]: 3.49 µM | GI50 [6]: 1.93 µM | TGI [6]: 3.99 µM | GI50 [7]: 1.9 µM | TGI [7]: 4.21 µM | GI50 [8]: 1.6 µM | TGI [8]: 3.02 µM | GI50 [9]: 1.67 µM | TGI [9]: 3.13 µM | GI50 [10]: 1.58 µM | TGI [10]: 3.05 µM | GI50 [11]: 1.7 µM | TGI [11]: 3.73 µM | GI50 [12]: 1.73 µM | TGI [12]: 3.1 µM | GI50 [13]: 1.68 µM | TGI [13]: 3.47 µM | GI50 [14]: 1.67 µM | TGI [14]: 3.12 µM | GI50 [15]: 1.78 µM | TGI [15]: 4.53 µM | GI50 [16]: 1.87 µM | TGI [16]: 3.43 µM | GI50 [17]: 2.05 µM | TGI [17]: 3.98 µM | GI50 [18]: 2.11 µM | TGI [18]: 4.17 µM | GI50 [19]: 1.57 µM | TGI [19]: 3.17 µM | GI50 [20]: 2.07 µM | TGI [20]: 4.05 µM | GI50 [21]: 1.67 µM | TGI [21]: 3.41 µM | GI50 [22]: 0.84 µM | TGI [22]: 3.83 µM | GI50 [23]: 1.25 µM | TGI [23]: 3.57 µM | GI50 [24]: 2.25 µM | TGI [24]: 5.64 µM | GI50 [25]: 2.27 µM | TGI [25]: 4.67 µM | GI50 [26]: 1.54 µM | TGI [26]: 3.09 µM | GI50 [27]: 1.96 µM | TGI [27]: 4.03 µM | GI50 [28]: 1.97 µM | TGI [28]: 3.9 µM | GI50 [29]: 7.39 µM | GI50 [30]: 1.71 µM | TGI [30]: 3.15 µM | GI50 [31]: 1.75 µM | TGI [31]: 3.5 µM | GI50 [32]: 1.45 µM | TGI [32]: 4.2 µM | GI50 [33]: 1.57 µM | TGI [33]: 3.03 µM | GI50 [34]: 1.68 µM | TGI [34]: 3.2 µM | GI50 [35]: 1.74 µM | TGI [35]: 3.42 µM | GI50 [36]: 1.49 µM | TGI [36]: 3.18 µM | GI50 [37]: 1.74 µM | TGI [37]: 3.27 µM | GI50 [38]: 2.51 µM | TGI [38]: 7.26 µM | GI50 [39]: 2.57 µM | TGI [39]: 5.38 µM | GI50 [40]: 1.91 µM | TGI [40]: 3.47 µM | GI50 [41]: 1.81 µM | TGI [41]: 3.42 µM | GI50 [42]: 2.07 µM | TGI [42]: 4.81 µM | GI50 [43]: 2.07 µM | TGI [43]: 4.79 µM | GI50 [44]: 2.23 µM | TGI [44]: 6.31 µM | GI50 [45]: 2.1 µM | TGI [45]: 4.05 µM | GI50 [46]: 1.74 µM | TGI [46]: 4.34 µM | GI50 [47]: 1.52 µM | TGI [47]: 2.85 µM | GI50 [48]: 1.56 µM | TGI [48]: 3.11 µM | GI50 [49]: 2.03 µM | TGI [49]: 4.3 µM | GI50 [50]: 1.99 µM | TGI [50]: 4.68 µM | GI50 [51]: 1.66 µM | TGI [51]: 3.04 µM | GI50 [52]: 1.47 µM | TGI [52]: 3.07 µM | GI50 [53]: 1.89 µM | TGI [53]: 3.74 µM | GI50 [54]: 1.99 µM | TGI [54]: 4.12 µM | GI50 [55]: 1.75 µM | TGI [55]: 3.33 µM | GI50 [56]: 2.21 µM | TGI [56]: 4.65 µM | GI50 [57]: 1.75 µM | TGI [57]: 5.55 µM
